Target in one assay: not listed separately
As to the kind of experiment: Inhibition of desert banana tyrosinase using p-cresol as substrate. More on the design: species or system Musa acuminata.
As a reminder, the IC50 is the midpoint of a concentration-inhibition curve. Regarding `O=S(O)S(=O)(=O)O` [SODIUM METABISULFITE], the IC50 is 65 µM. In turn, `O[C@@H](CS)[C@@H](O)CS` (relative stereo) [DITHIOTHREITOL] registered an IC50 of 63 µM. The IC50 values of the last two compounds are within 1.5-fold of each other. The same measure, in the same setting: to `N[C@@H](CS)C(=O)O` [CYSTEINE] belongs 322 µM. As a reminder, the Ki is a dissociation constant, usually derived from enzyme kinetics or from competition with a known ligand. Turning to `O=C1O[C@H]([C@@H](O)CO)C(O)=C1O` [ASCORBIC ACID], it took 437 µM to reach half-maximal inhibition (IC50) and the Ki came out at 530 µM.

In the next assay the test system is Musa x paradisiaca. Nature of the assay: Competitive inhibition of banana tyrosinase using catechol as substrate by Lineweaver-Burk plot analysis. The method in brief: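 Banana PPO was partially purified: ammonium sulfate to 80% saturation, dialysis in 5 mM phosphate, then a Sepharose 4B-tyrosine-p-aminobenzoic acid affinity column eluted with 1 M NaCl, 5 mM phosphate, pH 7.0. Catechol oxidation was read as the rise in A420, in duplicate, corrected for non-enzymatic change. Ki and inhibition type came from Lineweaver–Burk 1/V vs 1/[S] plots at two inhibitor levels (0.01–0.20 mM).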
As to `O=C1NS(=O)(=O)c2cc(NC(=S)Nc3cccc(I)c3)ccc21`, the Kic was found to be 3.95 µM. On the same count and under the same terms, to `COc1ccc(NC(=S)Nc2ccc3c(c2)S(=O)(=O)NC3=O)cc1` belongs 9.81 µM; to `O=C(Nc1ccc(Cl)cc1)Nc1ccc2c(c1)S(=O)(=O)NC2=O`, 40.2 µM; to `Cc1ccc(NC(=S)Nc2ccc3c(c2)S(=O)(=O)NC3=O)cc1`, 9.96 µM. The same measure, in the same setting: the figure for `O=C(Nc1cccc([N+](=O)[O-])c1)Nc1ccc2c(c1)S(=O)(=O)NC2=O` is 16.9 µM; for `O=C1NS(=O)(=O)c2cc(NC(=S)Nc3ccccc3F)ccc21` it is 4.23 µM; for `O=C1NS(=O)(=O)c2cc(NC(=S)Nc3ccc([N+](=O)[O-])cc3)ccc21` it is 19.5 µM. Take `O=C1NS(=O)(=O)c2cc(NC(=S)Nc3ccc(F)cc3)ccc21`: the Kic amounted to 14.8 µM. In turn, `O=C(Nc1cccc(F)c1)Nc1ccc2c(c1)S(=O)(=O)NC2=O` gave a Kic of 12.1 µM. Still for that read-out and setting: to `O=C1NS(=O)(=O)c2cc(NC(=S)Nc3cccc(Cl)c3)ccc21` belongs 28.3 µM; to `Cc1ccc(NC(=O)Nc2ccc3c(c2)S(=O)(=O)NC3=O)cc1`, 16.2 µM; to `O=C(Nc1ccc2c(c1)S(=O)(=O)NC2=O)Nc1ccccc1F`, 35.1 µM.

Compound `O=C1NS(=O)(=O)c2cc(NC(=S)Nc3cc(Cl)cc(Cl)c3)ccc21` came in with a Kic of 13.7 µM. The same measure, in the same setting: to `COc1cccc(NC(=O)Nc2ccc3c(c2)S(=O)(=O)NC3=O)c1` belongs 14.1 µM.

Turning to `O=C(Nc1ccc(Cl)c(Cl)c1)Nc1ccc2c(c1)S(=O)(=O)NC2=O`, the Kic turned out to be 14.9 µM. The same measure, in the same setting: to `O=C1NS(=O)(=O)c2cc(NC(=S)Nc3ccccc3)ccc21` belongs 10.7 µM. Compound `O=C(Nc1ccc([N+](=O)[O-])cc1)Nc1ccc2c(c1)S(=O)(=O)NC2=O` came in with a Kic of 22 µM. The same measure, in the same setting: to `O=C1NS(=O)(=O)c2cc(NC(=S)Nc3cccc(F)c3)ccc21` belongs 11.1 µM; to `O=C(Nc1ccc(F)cc1)Nc1ccc2c(c1)S(=O)(=O)NC2=O`, 15.6 µM; to `COc1ccc(NC(=O)Nc2ccc3c(c2)S(=O)(=O)NC3=O)cc1`, 16.6 µM. The same measure, in the same setting: the figure for `Nc1ccc2c(c1)S(=O)(=O)NC2=O` is 13.6 µM; for `O=C1NS(=O)(=O)c2cc(NC(=S)Nc3ccc(Cl)cc3Cl)ccc21` it is 10.1 µM; for `O=C(Nc1cccc(Cl)c1)Nc1ccc2c(c1)S(=O)(=O)NC2=O` it is 5.85 µM. The same measure, in the same setting: the figure for `O=C(Nc1ccccc1)Nc1ccc2c(c1)S(=O)(=O)NC2=O` is 13.4 µM.

For the origin of these results see ChEMBL document CHEMBL2016504, “New saccharin derivatives as tyrosinase inhibitors” (Bioorg Med Chem, 2012).
